# A selection: hits, their analogues and other compounds. The true share with any hit is near 4.1%.
# KCNK3 inh: human KCNK3 channel inhibitors, primary screen, CHO cells, FluxOR thallium flux, B-score | Potassium channel subfamily K member 3 (Homo sapiens), O14649 | FluxOR fluorescence; stronger effect = lower value | B-score at 10 µM | hit rate 0.84% among 340,000 | AID 602410, 2012;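 active means B-score under library mean minus 4 SD, starting fluorescence ratio at most library mean plus 5 SD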;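 further: more negative B-score means stronger inhibition of thallium flux through KCNK3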
# Cl transport mod: KCC2 cotransporter modulators, thallium flux, primary screen, cell-based, HEK293 KCC2, FluoZin-2 fluorescence, MLSMR | hit rate 2.2% among 190,000 | B-score of Tl+ flux slope (higher = more flux/activation; lower = inhibition) at 10 µM | Solute carrier family 12 member 5 (Homo sapiens), Q9H2X9 | KCC2 cells, thallium flux FluoZin-2 fluorescence;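 active means thallium flux slope and its plate-corrected score both differing from the plate sample mean at a set confidence after two filtering rounds, in either direction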;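 further: slope of fluorescence scaled to starting intensity during 10 to 20 s after thallium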
# KCNQ1 act: potentiators or activators of KCNQ1 channel, primary screen, cell-based, thallium flux, high-throughput. Potassium voltage-gated channel subfamily KQT member 1 (Homo sapiens), P51787. CHO-K1 KCNQ1, thallium flux FluxOR fluorescence; stronger effect = higher value. B-score at 10 µM. hit rate 0.35% among 310,000. AID 2648, 2010;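 active means fluorescence ratio B-score, a plate-corrected score, at least three library SD, with initial intensity B-score within 5 SD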
#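 assay system = CHO-K1 cells stably expressing KCNQ1 | medium = assay buffer, equal DMSO in all wells | timing = 37 °C overnight plating, 90-min dark dye load, 20-min compound pretreatment | measured by = kinetic FluxOR thallium fluorescence, 10-s 1-Hz baseline, 110-s post-stimulus read | measure = fluorescence change relative to baseline, converted to B score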
# KCNQ1 block: inhibitors of human KCNQ1 channel, primary screen, cell-based, thallium flux, high-throughput; Potassium voltage-gated channel subfamily KQT member 1 (Homo sapiens), P51787; CHO-K1 KCNQ1, FluxOR thallium flux fluorescence; stronger effect = higher value; B-score at 10 µM; hit rate 1.3% among 310,000; AID 2642, 2010;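 active means compounds whose thallium flux B-score, printed positive for inhibition, exceeds three library SD while starting fluorescence stays within three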;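 further: channel opened by potassium depolarization with thallium stimulus after 20 min compound exposure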
# KCNK9 block: KCNK9 potassium channel inhibitors, primary screen, HEK293 cells, thallium flux; Potassium channel subfamily K member 9 (Homo sapiens), Q9NPC2; FluxOR thallium flux fluorescence; stronger effect = lower value; B-score at 10 µM; hit rate 1.2% among 310,000; AID 488922, 2010;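 active means ratio B-score over 3 SD below the library mean, with starting fluorescence within 5 SD of its mean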;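 further: negative B-score means less thallium flux so channel inhibition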
# hERG rescue: hERG rescue from dofetilide block, primary screen, cell-based, CHO-hERG, FluxOR thallium flux, dofetilide IC70; dofetilide IC70 present; Voltage-gated inwardly rectifying potassium channel KCNH2 (Homo sapiens), Q12809; activation (rescue from dofetilide block), less the hit threshold, % at 10 µM; hit rate 0.51% among 310,000;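 active means activation above the mean of controls blocked by dofetilide plus 5 SD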;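 further: thallium influx through hERG after potassium depolarization seen as dye fluorescence rise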
# Numbers stand for hits; i = inactive; nt = no result shown.
SMILES,KCNK3 inh,Cl transport mod,KCNQ1 act,KCNQ1 block,KCNK9 block,hERG rescue
O=C(CCN1Cc2ccccc2C1)c1ccc2c(c1)OCCO2,i,i,8,i,i,i
C=CCn1c(=S)[nH]c2scc(-c3cccs3)c2c1=O,i,88.8,53,i,i,41.0
CC(C)(C)C(=O)NC(=S)NNC(=O)c1sc2ccccc2c1Cl,i,48,49,i,i,34
CC(=O)c1ccc(N2CCN(c3ncccn3)CC2)cc1,i,nt,i,i,i,i
Cc1cc(NC(=O)CSc2nc(C3CC3)nc3sc(C)c(C)c23)no1,i,nt,9,i,i,5.9
Cc1ccsc1C(=O)Nc1ccc(S(=O)(=O)N2CCOCC2)cc1,i,nt,nt,nt,nt,nt
CCN1CCN(Cc2c(C)[nH]c3ccc(C(=O)OC)cc3c2=O)CC1,i,i,i,i,i,5.6
CC(C)C1C(c2ccccc2)NC(c2ccccc2)CC1(O)c1ccc(F)cc1 (stereo not given),i,i,i,7,i,i
O=C(CSc1nnc(NC(=O)c2ccco2)s1)Nc1ccccc1Br,i,nt,i,i,i,i
Cc1ccc(N(CC(=O)NCc2ccco2)C(=O)CCC(=O)Nc2ccccn2)c(C)c1,i,nt,i,i,i,i
O=C(O)CC(=O)Nc1cc(Cl)ccc1O,i,nt,i,i,i,i
N#CC1=C(N)SC(N)=C(C#N)C1CCc1ccccc1,i,-3.05,i,i,i,i
CCNC(=S)N(CCc1c(C)[nH]c2ccc(Cl)cc12)Cc1ccco1,i,i,i,i,i,i
COc1cccc(-c2nn(-c3ccccc3)cc2C(=O)O)c1,i,nt,i,i,i,i
CC1(C(=O)O)CCC(C(=O)NC2CCCCC2)C1(C)C (stereo not given),i,i,i,i,-7.6,i
Cc1ccc(-c2nc3ccc(Cl)cc3c(=O)n2O)cc1,i,nt,63,i,i,56.0
CCN(CCO)c1nc(N2CCCCC2)c2cnn(C)c2n1,i,nt,i,i,i,i
COC(=O)c1[nH]c2ccc(F)cc2c1NS(=O)(=O)c1ccc(OC)cc1OC,i,nt,i,i,-6.62,i
c1ccc(CN2CCN(c3nc(-c4ccccn4)nc4ccccc34)CC2)cc1,i,i,i,i,i,i
COc1ccc2c(C(=O)c3ccc(C)cc3)n(Cc3ccc(C(N)=O)cc3)[n+]([O-])c2c1,i,nt,nt,nt,nt,nt
Cc1cc(-c2ccccc2)nc(N/N=C/c2ccccc2)n1,i,nt,i,i,-6.97,i
COc1ccc(OC)c2c1C(=O)c1ccccc1C2=O,nt,i,i,i,i,i
CCOC(=O)/C(C#N)=C/c1c(N2CCN(c3cccc(Cl)c3)CC2)nc2c(C)cccn2c1=O,i,nt,i,6,i,i
CC(=O)Nc1ccc(-c2cc(C(=O)O)c3ccccc3n2)cc1,i,i,i,i,i,i
CCOC(=O)C1=C(C)N=c2s/c(=C\c3ccc(OCC(=O)O)cc3)c(=O)n2C1c1ccc(Cl)cc1 (stereo not given),i,nt,i,7,i,i
SMILES,KCNK3 inh,Cl transport mod,KCNQ1 act,KCNQ1 block,KCNK9 block,hERG rescue
COc1ccccc1NC(=S)NCCSc1ccc(C)cc1,i,i,i,i,i,i
O=C(NC12CC3CC(CC(C3)C1)C2)c1cc2nc(-c3ccco3)cc(C(F)(F)F)n2n1,i,i,i,6,i,i
CCNC(=S)Nc1ccc(Cl)cc1Cl,i,i,i,i,i,i
O=C(NC(=S)N1CCCc2ccccc21)c1ccc(Cl)cc1,i,56.5,nt,nt,nt,nt
Cc1ccn2c(/C=N/OCc3ccc(F)cc3)c(-c3ccc(Cl)cc3)nc2c1,i,nt,i,i,-7.41,i
O=C1c2ccccc2C(Nc2ccc(-c3nc4ccccc4[nH]3)cc2)N1Cc1ccco1 (stereo not given),-10.8,i,i,i,i,i
CCCCOC(=O)Nc1ccc(OC)cc1S(=O)(=O)N1CCOCC1,i,-3.28,i,i,i,i
CC(=O)c1c(-c2ccccc2)c2cc([N+](=O)[O-])ccc2[nH]c1=O,i,nt,8,i,i,i
c1ccc2c(c1)nc(N1CCOCC1)c1ccccc12,i,i,i,i,i,i
O=C(NNC(=O)c1ccncc1)NC1CCCCC1,i,i,i,i,i,8.7
CC(=O)c1cccc(NCC(=O)Nc2cc(S(=O)(=O)N3CCCCC3)ccc2C)c1,i,nt,i,i,i,i
CCc1ccc(OCc2ccc(C(=O)O)o2)cc1,i,nt,i,i,i,5.2
CC(C)OC(=O)c1c2nc3ccccc3nc2n2c1[nH]c(=O)c1ccccc12,nt,125,81,i,i,42.6
Cc1cc(C)c(NC(=O)CCN2C(=O)c3ccccc3S2(=O)=O)c(C)c1,i,nt,i,i,i,i
COC(=O)c1ccc(CSc2nnnn2Cc2ccccc2)cc1,i,i,i,i,i,i
CCN(CC)CCN1C(=O)c2oc3ccccc3c(=O)c2C1c1cccc(Br)c1 (stereo not given),i,24.5,i,i,i,i
Cn1c(=S)[nH]c2scc(-c3cccs3)c2c1=O,i,58.7,66,i,i,57.9
Cc1c(NC(=O)CN2C(=O)NC(C)(c3ccccc3)C2=O)c(=O)n(-c2ccccc2)n1C (stereo not given),i,i,i,i,i,5.8
Cc1ccc(C)c(C(=O)CCC(=O)OCn2nnc3ccccc3c2=O)c1,i,nt,nt,nt,nt,nt
Cc1sc2ncnc(N3CCN(S(=O)(=O)c4ccc(C(C)(C)C)cc4)CC3)c2c1C,i,nt,nt,nt,nt,nt
COc1ccc(CCNC(=O)CN2C(=O)C(=O)N(C3CCCC3)C2=O)cc1OC,i,nt,nt,nt,nt,nt
COc1ccc(C[C@H]2CN3C(=NC[C@H]3Cc3ccccc3)N2CCNC(=O)c2ccc(C)c(Br)c2)cc1,i,i,i,7,i,i
COc1cccc(-n2nc(C(=O)O)c3ccccc3c2=O)c1,i,i,i,i,i,6.5
CCc1cccc2c(C(=O)CSc3nnc(C4CC4)o3)c[nH]c12,i,nt,nt,nt,nt,nt
CN(CCC#N)S(=O)(=O)c1cc2c3c(c1)CCN3C(=O)CC2,i,nt,i,i,i,i
COc1cc(C(=O)OCC(=O)NCCC2=CCCCC2)ccc1OCC(C)C,i,nt,i,i,i,i
CC1CCCCN1C(=O)c1ccc(C(=O)Nc2ccc(F)cc2)cc1 (stereo not given),i,nt,nt,nt,nt,nt

# Assay outcomes from PubChem BioAssay.
